Data as given in ChEMBL document CHEMBL1138087, “Synthesis and evaluation of N-aryl pyrrolidinones as novel anti-HIV-1 agents. Part 1” (Bioorg Med Chem Lett, 2006).

Key:
[1] = system: Human immunodeficiency virus 1; assay: Antiviral activity against wild type HIV1 virus; type: functional, organism-based
Method in brief: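 HEK 293T cells grown in DMEM with 10% FBS and Pen/Strep/Glutamine. Seeded at 700 cells/well, cultured 24 h at 37 °C under 5% CO₂. Serially diluted compound in DMSO added, then 1 h at 37 °C. HIV reporter virus added at MOI about 1.0, cells cultured a further 48 h at 37 °C. Luciferase read-out with Bright-Glo reagent.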

HEK293 = assay: Cytotoxicity against HEK293T cells; type: functional; settings: Homo sapiens
Method in brief: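 293T cells seeded at 700 cells/well and cultured 24 h at 37 °C under 5% CO₂. Serially diluted compound in DMSO added to uninfected cells, then a further 48 h at 37 °C. Viability read by fluorescence after Alamar Blue (diluted 1:1 in DMEM) and 4 h at room temperature.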

[2] = system: Human immunodeficiency virus 1; assay: Selectivity for wild type HIV1 virus over HIV1 L100I mutant; type: functional
[3] = system: Human immunodeficiency virus 1; assay: Antiviral activity against HIV1 K103N/L100I mutant; type: functional, organism-based
Method in brief: (§1)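 HEK 293T cells grown in DMEM with 10% FBS and Pen/Strep/Glutamine. Cells seeded at 700 cells/well and cultured 24 h at 37 °C under 5% CO₂. Compounds serially diluted in DMSO were added and incubated 1 h at 37 °C. Cells were then infected with HIV reporter virus at MOI ~1.0 and cultured a further 48 h at 37 °C. Read-out was luciferase activity (Bright-Glo).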

[4] = system: Human immunodeficiency virus 1; assay: Selectivity for wild type HIV1 virus over HIV1 Y181C mutant; type: functional
[5] = system: Human immunodeficiency virus 1; assay: Selectivity for wild type HIV1 virus over HIV1 K103N/L100I mutant; type: functional
[6] = system: Human immunodeficiency virus 1; assay: Selectivity for wild type HIV1 virus over HIV1 K103N mutant; type: functional
[7] = system: Human immunodeficiency virus 1; assay: Antiviral activity against HIV1 Y181C mutant; type: functional, organism-based; method in brief: as §1
[8] = system: Human immunodeficiency virus 1; assay: Antiviral activity against HIV1 K103N mutant; type: functional, organism-based; method in brief: as §1
[9] = system: Human immunodeficiency virus 1; assay: Antiviral activity against HIV1 L100I mutant; type: functional, organism-based; method in brief: as §1

| EC50 [1] [nM] | SMILES | CC50 (HEK293) [nM] | further results |
| --- | --- | --- | --- |
| > 10000 | COc1ccc([C@H]2CC(=O)N(C(=O)c3ccccc3)C2)cc1OC1CCCC1 | > 10000 |  |
| 1020 | COc1ccc([C@H]2CC(=O)N(c3cccc(NCC4CCOC4)c3)C2)cc1OC1CCCC1 (stereo partly specified) | > 10000 |  |
| > 10000 | COc1ccc([C@@H]2CNC(=O)C2)cc1OC1CCCC1 [(-)-ROLIPRAM] | > 10000 |  |
| 2950 | COc1ccc([C@H]2CC(=O)N(c3cccc(C(F)(F)F)c3)C2)cc1OC1CCCC1 | > 10000 |  |
| > 10000 | COc1ccc([C@H]2CC(=O)N(C(C)=O)C2)cc1OC1CCCC1 | > 10000 |  |
| 2370 | COc1ccc([C@H]2CC(=O)N(c3cccnc3)C2)cc1OC1CCCC1 | > 10000 |  |
| 2630 | COc1ccc([C@H]2CC(=O)N(c3ccccn3)C2)cc1OC1CCCC1 | > 10000 |  |
| > 10000 | COc1ccc([C@H]2CC(=O)N(c3ccccc3C#N)C2)cc1OC1CCCC1 | > 10000 |  |
| 124 | COc1ccc([C@H]2CC(=O)N(c3cccc(NC(=O)C(=O)c4cccc(N(C)C)c4)c3)C2)cc1OC1CCCC1 | > 10000 |  |
| 3260 | COc1ccc([C@H]2CC(=O)N(c3ccc(C)cc3)C2)cc1OC1CCCC1 | > 10000 |  |
| > 10000 | COc1ccc([C@H]2CC(=O)N(Cc3cccc([N+](=O)[O-])c3)C2)cc1OC1CCCC1 | > 10000 |  |
| 1860 | COc1ccc([C@H]2CC(=O)N(c3ccc(N)cc3)C2)cc1OC1CCCC1 | > 10000 |  |
| > 10000 | COc1ccc([C@H]2CC(=O)N(c3cccc([S+](C)[O-])c3)C2)cc1OC1CCCC1 (stereo partly specified) | > 10000 |  |
| 6960 | CCCCNc1cccc(N2C[C@@H](c3ccc(OC)c(OC4CCCC4)c3)CC2=O)c1 | > 10000 |  |
| 502 | COc1cccc(C(=O)C(=O)Nc2cccc(N3C[C@@H](c4ccc(OC)c(OC5CCCC5)c4)CC3=O)c2)c1 | > 10000 |  |
| 3620 | COc1ccc([C@H]2CC(=O)N(c3ccc(C(F)(F)F)cc3)C2)cc1OC1CCCC1 | > 10000 |  |
| > 10000 | COc1ccc([C@H]2CC(=O)N(c3cccc(N)c3C)C2)cc1OC1CCCC1 | > 10000 |  |
| 104 | COc1ccc(OC)c(S(=O)(=O)Nc2cccc(N3C[C@@H](c4ccc(OC)c(OC5CCCC5)c4)CC3=O)c2)c1 | 7590 |  |
| 4710 | COc1ccc([C@H]2CC(=O)N(c3cccc(N(C)C)c3)C2)cc1OC1CCCC1 | > 10000 |  |
| 53 | COc1ccc([C@H]2CC(=O)N(c3cccc(NS(=O)(=O)c4c(Br)nn(C)c4Cl)c3)C2)cc1OC1CCCC1 | > 10000 |  |
| 40 | COc1ccc([C@H]2CC(=O)N(c3ccc([S+](C)[O-])cc3)C2)cc1OC1CCCC1 (stereo partly specified) | 7510 |  |
| > 10000 | COc1ccc([C@H]2CC(=O)N(Cc3cccc(C#N)c3)C2)cc1OC1CCCC1 | > 10000 |  |
| 2280 | COc1ccc([C@H]2CC(=O)N(c3ccccc3)C2)cc1OC1CCCC1 | > 10000 |  |

| EC50 [1] [nM] | SMILES | CC50 (HEK293) [nM] | further results |
| --- | --- | --- | --- |
| 1780 | COc1ccc([C@H]2CC(=O)N(c3cccc(O)c3)C2)cc1OC1CCCC1 | > 10000 |  |
| 502 | COc1ccc([C@H]2CC(=O)N(c3cccc(NC(=O)C(=O)c4cccs4)c3)C2)cc1OC1CCCC1 | > 10000 |  |
| > 10000 | COc1ccc([C@H]2CC(=O)N(c3cc(N)cc(N)c3)C2)cc1OC1CCCC1 | > 10000 |  |
| 102 | COc1ccc([C@H]2CC(=O)N(c3cccc(NS(=O)(=O)c4ccc(F)cc4)c3)C2)cc1OC1CCCC1 | > 10000 |  |
| 196 | COc1ccc([C@H]2CC(=O)N(c3ccc(C)c(N)c3)C2)cc1OC1CCCC1 | > 10000 |  |
| > 10000 | COc1ccc([C@H]2CC(=O)N(c3ccccc3N)C2)cc1OC1CCCC1 | > 10000 |  |
| 5790 | COc1ccc([C@H]2CC(=O)N(c3cccc(NC(=O)C(C)=O)c3)C2)cc1OC1CCCC1 | > 10000 |  |
| 110 | COc1ccc([C@H]2CC(=O)N(c3ccncc3)C2)cc1OC1CCCC1 | > 10000 |  |
| > 10000 | COc1ccc([C@H]2CC(=O)N(c3cccc(S(C)(=O)=O)c3)C2)cc1OC1CCCC1 | > 10000 |  |
| 180 | COc1ccc([C@H]2CC(=O)N(c3ccc(S(C)(=O)=O)cc3)C2)cc1OC1CCCC1 | > 10000 |  |
| 800 | COc1ccc([C@H]2CC(=O)N(c3cccc(NS(=O)(=O)c4cccc(OC(F)(F)F)c4)c3)C2)cc1OC1CCCC1 | > 10000 |  |
| 419 | COc1ccc([C@H]2CC(=O)N(c3cccc(C)c3)C2)cc1OC1CCCC1 | > 10000 |  |
|  | O=C1Nc2ccc(Cl)cc2[C@@](C#CC2CC2)(C(F)(F)F)O1 [EFAVIRENZ] |  | EC50 [3]: 2530 nM; EC50 [7]: 1 nM; EC50 [8]: 32 nM; EC50 [9]: 10 nM |
| 256 | COc1ccc(S(=O)(=O)Nc2cccc(N3C[C@@H](c4ccc(OC)c(OC5CCCC5)c4)CC3=O)c2)cc1 | > 10000 |  |
| 7900 | COc1ccc([C@H]2CC(=O)N(c3cccc(NCCCc4ccccc4)c3)C2)cc1OC1CCCC1 | > 10000 |  |
| > 10000 | COc1ccc([C@H]2CC(=O)N(c3ccccc3C(F)(F)F)C2)cc1OC1CCCC1 | > 10000 |  |
| 1960 | COc1ccc([C@H]2CC(=O)N(c3cccc(NCc4ccoc4)c3)C2)cc1OC1CCCC1 | > 10000 |  |
| 520 | COc1ccc([C@H]2CC(=O)N(c3cccc(C#N)c3)C2)cc1OC1CCCC1 | > 10000 |  |
| > 10000 | COc1ccc([C@H]2CC(=O)N(Cc3cccc(N)c3)C2)cc1OC1CCCC1 | > 10000 |  |
| 80 | COc1ccc([C@H]2CC(=O)N(c3cc(N)cc(F)c3)C2)cc1OC1CCCC1 | > 10000 |  |
| > 10000 | COc1ccc([C@H]2CC(=O)N(c3ccccc3C)C2)cc1OC1CCCC1 | > 10000 |  |
| 660 | COc1ccc([C@H]2CC(=O)N(c3ccc(C#N)cc3)C2)cc1OC1CCCC1 | > 10000 |  |

| SMILES | EC50 [1] [nM] | CC50 (HEK293) [nM] | further results |
| --- | --- | --- | --- |
| COc1cccc(S(=O)(=O)Nc2cccc(N3C[C@@H](c4ccc(OC)c(OC5CCCC5)c4)CC3=O)c2)c1 | 25 | > 10000 | Selectivity ratio [2]: 1.3; EC50 [3]: 76 nM; Selectivity ratio [4]: 40; Selectivity ratio [5]: 3; Selectivity ratio [6]: 26; EC50 [7]: 990 nM; EC50 [8]: 656 nM; EC50 [9]: 33 nM |
| COc1ccc([C@H]2CC(=O)N(c3cccc(NS(=O)(=O)c4cccc(Br)c4)c3)C2)cc1OC1CCCC1 | 71 | > 10000 | Selectivity ratio [2]: 0.74; EC50 [3]: 83 nM; Selectivity ratio [4]: 32; Selectivity ratio [5]: 1.1; Selectivity ratio [6]: 13; EC50 [7]: 2260 nM; EC50 [8]: 923 nM; EC50 [9]: 53 nM |
| COc1ccc([C@H]2CC(=O)N(c3cccc(NS(=O)(=O)c4cccc(F)c4)c3)C2)cc1OC1CCCC1 | 43 | > 10000 | Selectivity ratio [2]: 0.46; EC50 [3]: 26 nM; Selectivity ratio [4]: 16; Selectivity ratio [5]: 0.6; Selectivity ratio [6]: 6; EC50 [7]: 684 nM; EC50 [8]: 261 nM; EC50 [9]: 20 nM |
| COc1ccc([C@H]2CC(=O)N(c3cccc(NS(=O)(=O)c4ccccc4C)c3)C2)cc1OC1CCCC1 | 24 | > 10000 | Selectivity ratio [2]: 0.42; EC50 [3]: 17 nM; Selectivity ratio [4]: 10; Selectivity ratio [5]: 0.7; Selectivity ratio [6]: 4.9; EC50 [7]: 246 nM; EC50 [8]: 117 nM; EC50 [9]: 10 nM |
| COc1ccc([C@H]2CC(=O)N(c3cccc(NS(=O)(=O)c4c(F)cccc4F)c3)C2)cc1OC1CCCC1 | 48 | > 10000 | Selectivity ratio [2]: 1.4; EC50 [3]: 52 nM; Selectivity ratio [4]: 27; Selectivity ratio [5]: 1; Selectivity ratio [6]: 9.4; EC50 [7]: 1300 nM; EC50 [8]: 451 nM; EC50 [9]: 68 nM |
| COc1ccc([C@H]2CC(=O)N(c3cccc(NS(=O)(=O)c4cccc(Cl)c4)c3)C2)cc1OC1CCCC1 | 25 | > 10000 | Selectivity ratio [2]: 1.6; EC50 [3]: 56 nM; Selectivity ratio [4]: 93; Selectivity ratio [5]: 2.2; Selectivity ratio [6]: 27; EC50 [7]: 2320 nM; EC50 [8]: 689 nM; EC50 [9]: 40 nM |
| COc1ccc([C@H]2CC(=O)N(c3cccc(NS(=O)(=O)c4cccc(Cl)c4C)c3)C2)cc1OC1CCCC1 | 20 | > 10000 | Selectivity ratio [2]: 0.4; EC50 [3]: 10 nM; Selectivity ratio [4]: 19; Selectivity ratio [5]: 0.5; Selectivity ratio [6]: 8.1; EC50 [7]: 389 nM; EC50 [8]: 162 nM; EC50 [9]: 8 nM |
| COc1ccc([C@H]2CC(=O)N(c3cccc(NS(=O)(=O)c4cc(C)ccc4OC)c3)C2)cc1OC1CCCC1 | 33 | > 10000 | Selectivity ratio [2]: 0.7; Selectivity ratio [4]: 15; Selectivity ratio [5]: 1; Selectivity ratio [6]: 5.2; EC50 [7]: 507 nM; EC50 [8]: 172 nM; EC50 [9]: 23 nM |
